Test results as given in ChEMBL document CHEMBL1134340, “GnRH antagonists: a new generation of long acting analogues incorporating p-ureido-phenylalanines at positions 5 and 6” (J Med Chem, 2001).
Where a SMILES comes first, the peptide text is derived from it. [ ]: non-standard residue; d: D form. dPhe(4-NHCONH2) = NC(=O)Nc1ccc(C[C@@H](N)C(=O)O)cc1; d(hArg(Et2)) = CCN=C(NCC)NCCCC[C@@H](N)C(=O)O; hArg(Et2) = CCN=C(NCC)NCCCC[C@H](N)C(=O)O; dPhe(4-Cl) = N[C@H](Cc1ccc(Cl)cc1)C(=O)O; Phe(4-NH2) = Nc1ccc(C[C@H](N)C(=O)O)cc1; d2Nal = N[C@H](Cc1ccc2ccccc2c1)C(=O)O; Lys(iPr) = CC(C)NCCCC[C@H](N)C(=O)O; NMeY = CN[C@@H](Cc1ccc(O)cc1)C(=O)O; d3Pal = N[C@H](Cc1cccnc1)C(=O)O

Tests used:
[1] = species on record: Rattus norvegicus; assay: Compound was tested for inhibition of Leutenizing hormone release at 72 hours (long duration) in castrated male rat assay; type: functional; set-up: concentration or dose not given beside the values
How it was run: (§1)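 Male Sprague-Dawley rats (180-200 g), castrated under ether 10 days earlier, 5 per group. 50 µg/rat given sc in 100 µL 40 mM phosphate buffer with 0.1% BSA and 0.6% DMSO; acyline run as internal standard. Tail blood taken predose and at 24, 48, 72, 96 (sometimes 120) h; plasma LH by RIA. Duration classed by >80% LH inhibition at each time.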

[2] = species on record: Rattus norvegicus; assay: Compound was tested for inhibition of Leutenizing hormone release at 96 hours (very long duration) in castrated male rat assay; type: functional; set-up: concentration or dose not given beside the values; how it was run: as §1
[3] = target: T1, Gonadotropin-releasing hormone receptor (Homo sapiens, UniProt P30968); assay: Competitive antagonism of GnRH-induced response in the reporter gene assay; type: functional; details: read-out: pA2 (converted)
T1 sequence (P30968 whole entry): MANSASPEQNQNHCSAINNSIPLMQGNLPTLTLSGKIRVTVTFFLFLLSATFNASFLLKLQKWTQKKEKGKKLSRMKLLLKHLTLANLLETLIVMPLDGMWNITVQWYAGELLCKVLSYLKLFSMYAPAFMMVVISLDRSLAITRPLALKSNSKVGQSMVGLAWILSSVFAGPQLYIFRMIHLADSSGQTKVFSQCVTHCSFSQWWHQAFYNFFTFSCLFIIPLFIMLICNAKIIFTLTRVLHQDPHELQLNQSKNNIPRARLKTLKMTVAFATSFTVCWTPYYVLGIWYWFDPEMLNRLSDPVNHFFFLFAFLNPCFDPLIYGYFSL
How it was run: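 Same HEK293 human GnRH receptor luciferase reporter cells. Seven-point GnRH curve (10 µM to 10 pM final) run in duplicate without or with four to five increasing compound concentrations (10 min preincubation, 37 °C), then 5 h and luminescence. GnRH EC50 at each level by four-parameter logistic fit, giving pA2; mean of two determinations in duplicate.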

[4] = target: T1, Gonadotropin-releasing hormone receptor; assay: Antagonism of human GnHR receptor, determined in a reporter gene assay in HEK293 cells; type: functional, cell-based
How it was run: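 HEK293 cells stably expressing cloned human GnRH receptor plus luciferase reporter under LH alpha subunit promoter, plated 24 h before assay. Compound in 1% DMSO added 10 min at 37 °C, then GnRH at 3 nM final; 5 h incubation, luciferase luminescence read. Six concentrations in duplicate; blank-subtracted cps as % of GnRH control; mean of two determinations.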

[5] = species on record: Rattus norvegicus; assay: Compound was tested for histamine release at a concentration of 100 ug/mL; type: functional
How it was run: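 Sprague-Dawley rat peritoneal mast cells, Percoll-purified, in heparinized balanced salt solution with albumin, pH 7.2. Cells exposed to compound or vehicle for 2 min at 37 °C. Supernatant histamine measured spectrofluorometrically after o-phthalaldehyde derivatization; pellets lysed for retained histamine. Reported as % of total histamine released, corrected for spontaneous release in vehicle.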

| SMILES | Kb [3] [nM] | IC50 [4] [nM] | Inhibition [1] [%] | Inhibition [2] [%] | HR [5] [%] |
| --- | --- | --- | --- | --- | --- |
| CCNC(=O)[C@@H]1CCCN1C(=O)[C@H](CCCCNC(C)C)NC(=O)[C@H](CC(C)C)NC(=O)[C@@H](Cc1ccc(NC(N)=O)cc1)NC(=O)[C@H](Cc1ccc(NC(=O)[C@@H]2CC(=O)NC(=O)N2)cc1)NC(=O)[C@H](CO)NC(=O)[C@@H](Cc1cccnc1)NC(=O)[C@@H](Cc1ccc(Cl)cc1)NC(=O)[C@@H](Cc1ccc2ccccc2c1)NC(C)=O |  |  | >80 |  |  |
| CC(=O)N[C@H](Cc1ccc2ccccc2c1)C(=O)N[C@H](Cc1ccc(Cl)cc1)C(=O)N[C@H](Cc1cccnc1)C(=O)N[C@@H](CO)C(=O)N[C@@H](Cc1ccc(NC(=O)[C@@H]2CC(=O)NC(=O)N2)cc1)C(=O)N[C@H](Cc1ccc(NC(N)=O)cc1)C(=O)N[C@@H](CC(C)C)C(=O)N[C@@H](CCCCNC(C)C)C(=O)N1CCC[C@H]1C(=O)N[C@H](C)CO |  |  |  | >80 |  |
| CC(=O)Nc1ccc(C[C@@H](NC(=O)[C@H](Cc2ccc(CNC(=O)[C@@H]3CC(=O)NC(=O)N3)cc2)NC(=O)[C@H](CO)NC(=O)[C@@H](Cc2cccnc2)NC(=O)[C@@H](Cc2ccc(Cl)cc2)NC(=O)[C@@H](Cc2ccc3ccccc3c2)NC(C)=O)C(=O)N[C@@H](CC(C)C)C(=O)N[C@@H](CCCCNC(C)C)C(=O)N2CCC[C@H]2C(=O)N[C@H](C)C(N)=O)cc1 [listing 1 of 2 here] |  |  | >80 |  |  |
| CC(=O)NCc1ccc(C[C@@H](NC(=O)[C@H](Cc2ccc(NC(=O)[C@@H]3CC(=O)NC(=O)N3)cc2)NC(=O)[C@H](CO)NC(=O)[C@@H](Cc2cccnc2)NC(=O)[C@@H](Cc2ccc(Cl)cc2)NC(=O)[C@@H](Cc2ccc3ccccc3c2)NC(C)=O)C(=O)N[C@@H](CC(C)C)C(=O)N[C@@H](CCCCNC(C)C)C(=O)N2CCC[C@H]2C(=O)N[C@H](C)C(N)=O)cc1 |  |  | >80 |  |  |
| CC(=O)N[C@H](Cc1ccc2ccccc2c1)C(=O)N[C@H](Cc1ccc(Cl)cc1)C(=O)N[C@H](Cc1cccnc1)C(=O)N[C@@H](CO)C(=O)N[C@@H](Cc1ccc(NC(=O)[C@@H]2CC(=O)NC(=O)N2)cc1)C(=O)N[C@H](Cc1ccc(NC(N)=O)cc1)C(=O)N[C@@H](CC(C)C)C(=O)N[C@@H](CCCCNC(C)C)C(=O)N1CCC[C@H]1C(=O)N[C@@H](C)CO |  |  | >80 |  |  |
| CC(=O)N[C@H](Cc1ccc2ccccc2c1)C(=O)N[C@H](Cc1ccc(Cl)cc1)C(=O)N[C@H](Cc1cccnc1)C(=O)N[C@@H](CO)C(=O)N[C@@H](Cc1ccc(NC(=O)[C@@H]2CC(=O)NC(=O)N2)cc1)C(=O)N[C@H](CCCNC(N)=O)C(=O)N[C@@H](CC(C)C)C(=O)N[C@@H](CCCCNC(C)C)C(=O)N1CCC[C@H]1C(=O)N[C@H](C)C(N)=O |  |  | >80 |  |  |
| CC(=O)NCc1ccc(C[C@@H](NC(=O)[C@H](Cc2ccc(NC(=O)[C@H]3CC(=O)NC(=O)N3)cc2)NC(=O)[C@H](CO)NC(=O)[C@@H](Cc2cccnc2)NC(=O)[C@@H](Cc2ccc(Cl)cc2)NC(=O)[C@@H](Cc2ccc3ccccc3c2)NC(C)=O)C(=O)N[C@@H](CC(C)C)C(=O)N[C@@H](CCCCNC(C)C)C(=O)N2CCC[C@H]2C(=O)N[C@H](C)C(N)=O)cc1 |  |  | >80 |  |  |
| CC(=O)Nc1ccc(C[C@@H](NC(=O)[C@H](Cc2ccc(NC(=O)[C@H]3CC(=O)NC(=O)N3)cc2)NC(=O)[C@H](CO)NC(=O)[C@@H](Cc2cccnc2)NC(=O)[C@@H](Cc2ccc(Cl)cc2)NC(=O)[C@@H](Cc2ccc3ccccc3c2)NC(C)=O)C(=O)N[C@@H](CC(C)C)C(=O)N[C@@H](CCCCNC(C)C)C(=O)N2CCC[C@H]2C(=O)N[C@H](C)C(N)=O)cc1 | 1 | 8.6 | >80 |  |  |
| CC(=O)N[C@H](Cc1ccc2ccccc2c1)C(=O)N[C@H](Cc1ccc(Cl)cc1)C(=O)N[C@H](Cc1cccnc1)C(=O)N[C@@H](CO)C(=O)N[C@@H](Cc1ccc(NC(=O)[C@@H]2CC(=O)NC(=O)N2)cc1)C(=O)N[C@H](Cc1ccc(CNC(N)=O)cc1)C(=O)N[C@@H](CC(C)C)C(=O)N[C@@H](CCCCNC(C)C)C(=O)N1CCC[C@H]1C(=O)N[C@@H](C)CO | 0.631 | 5.5 |  | >80 |  |
| CCN=C(NCC)NCCCC[C@H](NC(=O)[C@H](CC(C)C)NC(=O)[C@@H](CCCCNC(=NCC)NCC)NC(=O)[C@H](Cc1ccc(O)cc1)NC(=O)[C@H](CO)NC(=O)[C@@H](Cc1cccnc1)NC(=O)[C@@H](Cc1ccc(Cl)cc1)NC(=O)[C@@H](Cc1ccc2ccccc2c1)NC(C)=O)C(=O)N1CCC[C@H]1C(=O)N[C@H](C)C(N)=O [GANIRELIX ACETATE] (Ac-[d2Nal][dPhe(4-Cl)][d3Pal]SY[d(hArg(Et2))]L[hArg(Et2)]P[dA]-NH2) | 0.501 | 3.6 |  |  |  |
| CC(=O)Nc1ccc(C[C@@H](NC(=O)[C@H](Cc2ccc(NC(=O)[C@@H]3CNC(=O)N3)cc2)NC(=O)[C@H](CO)NC(=O)[C@@H](Cc2cccnc2)NC(=O)[C@@H](Cc2ccc(Cl)cc2)NC(=O)[C@@H](Cc2ccc3ccccc3c2)NC(C)=O)C(=O)N[C@@H](CC(C)C)C(=O)N[C@@H](CCCCNC(C)C)C(=O)N2CCC[C@H]2C(=O)N[C@H](C)C(N)=O)cc1 | 0.631 | 9.1 | >80 |  |  |
| CNC(=O)NCc1ccc(C[C@@H](NC(=O)[C@H](Cc2ccc(NC(=O)[C@@H]3CC(=O)NC(=O)N3)cc2)NC(=O)[C@H](CO)NC(=O)[C@@H](Cc2cccnc2)NC(=O)[C@@H](Cc2ccc(Cl)cc2)NC(=O)[C@@H](Cc2ccc3ccccc3c2)NC(C)=O)C(=O)N[C@@H](CC(C)C)C(=O)N[C@@H](CCCCNC(C)C)C(=O)N2CCC[C@H]2C(=O)N[C@H](C)C(N)=O)cc1 | 0.794 | 7.9 |  |  |  |
| CC(=O)Nc1ccc(C[C@H](NC(=O)[C@H](CO)NC(=O)[C@@H](Cc2cccnc2)NC(=O)[C@@H](Cc2ccc(Cl)cc2)NC(=O)[C@@H](Cc2ccc3ccccc3c2)NC(C)=O)C(=O)N[C@H](Cc2ccc(NC(N)=O)cc2)C(=O)N[C@@H](CC(C)C)C(=O)N[C@@H](CCCCNC(C)C)C(=O)N2CCC[C@H]2C(=O)N[C@H](C)C(N)=O)cc1 (Ac-[d2Nal][dPhe(4-Cl)][d3Pal]S[Phe(4-NH2)](Ac)[dPhe(4-NHCONH2)]L[Lys(iPr)]P[dA]-NH2) | 0.501 | 6.1 | >80 |  |  |

Now from value to compound, other results behind:

| Kb [3] [nM] | IC50 [4] [nM] | SMILES | Inhibition [1] [%] | Inhibition [2] [%] | HR [5] [%] |
| --- | --- | --- | --- | --- | --- |
| 1 | 7.8 | CC(=O)N[C@H](Cc1ccc2ccccc2c1)C(=O)N[C@H](Cc1ccc(Cl)cc1)C(=O)N[C@H](Cc1cccnc1)C(=O)N[C@@H](CO)C(=O)N[C@@H](Cc1ccc(NC(=O)[C@@H]2CC(=O)NC(=O)N2)cc1)C(=O)N[C@H](Cc1ccc(CNC(N)=O)cc1)C(=O)N[C@@H](CC(C)C)C(=O)N[C@@H](CCCCNC(C)C)C(=O)N1CCC[C@H]1C(=O)N[C@H](C)CO |  | >80 |  |
| 0.316 | 7.9 | CC(=O)Nc1ccc(C[C@@H](NC(=O)[C@H](Cc2ccc(CNC(=O)[C@@H]3CC(=O)NC(=O)N3)cc2)NC(=O)[C@H](CO)NC(=O)[C@@H](Cc2cccnc2)NC(=O)[C@@H](Cc2ccc(Cl)cc2)NC(=O)[C@@H](Cc2ccc3ccccc3c2)NC(C)=O)C(=O)N[C@@H](CC(C)C)C(=O)N[C@@H](CCCCNC(C)C)C(=O)N2CCC[C@H]2C(=O)N[C@H](C)C(N)=O)cc1 [listing 2 of 2 here] |  |  |  |
| 1 | 10.8 | CC(=O)N[C@H](Cc1ccc2ccccc2c1)C(=O)N[C@H](Cc1ccc(Cl)cc1)C(=O)N[C@H](Cc1cccnc1)C(=O)N[C@@H](CO)C(=O)N[C@@H](Cc1ccc(NC(=O)[C@@H]2CC(=O)NC(=O)N2)cc1)C(=O)N[C@H](Cc1ccc(NC(=O)[C@@H]2CC(=O)NC(=O)N2)cc1)C(=O)N[C@@H](CC(C)C)C(=O)N[C@@H](CCCCNC(C)C)C(=O)N1CCC[C@H]1C(=O)N[C@H](C)C(N)=O |  |  |  |
| 0.794 | 3.5 | CC(=O)N[C@H](Cc1ccc2ccccc2c1)C(=O)N[C@H](Cc1ccc(Cl)cc1)C(=O)N[C@H](Cc1cccnc1)C(=O)N[C@@H](CO)C(=O)N(C)[C@@H](Cc1ccc(O)cc1)C(=O)N[C@H](CC(N)=O)C(=O)N[C@@H](CC(C)C)C(=O)N[C@@H](CCCCNC(C)C)C(=O)N1CCC[C@H]1C(=O)N[C@H](C)C(N)=O [ABARELIX] (Ac-[d2Nal][dPhe(4-Cl)][d3Pal]S[NMeY][dN]L[Lys(iPr)]P[dA]-NH2) |  |  |  |
| 1.26 | 4.3 | CC(=O)Nc1ccc(C[C@@H](NC(=O)[C@H](Cc2ccc(NC(=O)[C@@H]3CC(=O)NC(=O)N3)cc2)NC(=O)[C@H](CO)NC(=O)[C@@H](Cc2cccnc2)NC(=O)[C@@H](Cc2ccc(Cl)cc2)NC(=O)[C@@H](Cc2ccc3ccccc3c2)NC(C)=O)C(=O)N[C@@H](CC(C)C)C(=O)N[C@@H](CCCCNC(C)C)C(=O)N2CCC[C@H]2C(=O)N[C@H](C)C(N)=O)cc1 |  | >80 | 54 |
| 1.26 | 5.6 | CC(=O)N[C@H](Cc1ccc2ccccc2c1)C(=O)N[C@H](Cc1ccc(Cl)cc1)C(=O)N[C@H](Cc1cccnc1)C(=O)N[C@@H](CO)C(=O)N[C@@H](Cc1ccc(NC(=O)[C@@H]2CC(=O)NC(=O)N2)cc1)C(=O)N[C@H](Cc1ccc(CNC(N)=O)cc1)C(=O)N[C@@H](CC(C)C)C(=O)N[C@@H](CCCCNC(C)C)C(=O)N1CCC[C@H]1C(=O)N[C@H](C)C(N)=O |  |  |  |
